Compound activity deposited in PubChem by several laboratories.
This is one part of a sample in which hits are shown more often than they occur.
Dynein transport = inhibitors of GR-EGFP nuclear translocation, primary screen, dynein cargo transport inhibitor project, imaging, high-content, 3617.4 mouse cells. test concentration mostly 20 µM; stimulated with dexamethasone, 1 µM; stronger effect = lower value. AID 1381, 2008. z-score, hits read low. 220,000 compounds, 0.47% hits;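 active = plate z-score of nuclear minus cytoplasmic receptor signal below a set negative limit, without overly bright fluorescence or cell loss, cut at about -3.5 in these data, passing the limit was not always enough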;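 also: z-score of nuclear minus cytoplasmic ring GR-EGFP intensity difference per well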
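Also added – dexamethasone, 1.0 µM final · Buffer or medium – tet-free, stripped-serum medium · Schedule – induction 48 h, compound 1 h, agonist 30 min · Detection – formaldehyde fixation, Hoechst nuclear stain, 10x automated fluorescence imaging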
XBP1 UPR activ = activators of adaptive XBP1 UPR arm, primary screen, cell-based, CHO-XBP1 luciferase reporter, luminescence, uHTS. activation, % at 20 µM. 330,000 compounds, 0.33% hits. IRE1-XBP1 UPR activation; percent of tunicamycin response, DMSO as zero;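 active = versus positive control, 20 µM dose yields 30% or more activation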;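 also: 100% = tunicamycin at 10 µg/mL and 0% = DMSO only wells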
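Test system: CHO-XBP1 luciferase reporter cells | Buffer or medium: Serum-containing F12 medium, 10% FBS | Schedule: 6 h compound exposure at 37 °C, 5% CO2 | Detection: Steady-Glo luciferase glow luminescence, 10 min after reagent addition | Read-out basis: Activation, % of tunicamycin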
Lmaj promast = Leishmania major promastigote growth inhibition, primary screen; Leishmania major promastigotes, resazurin fluorescence viability; inhibition, % at 10 µM; 200,000 compounds, 9% hits; AID 1063, 2008; in the data active = inhibition above about 50%;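 also: promastigotes grown with compound for 44 hours at 28 °C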
CHOP UPR activ = activators of apoptotic CHOP UPR arm, primary screen, cell-based, CHO-CHOP luciferase reporter, luminescence, uHTS; activation, % at 10 µM; UPR activation; percent of tunicamycin response over DMSO baseline; 330,000 compounds, 0.34% hits;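 active = at 10 µM dose, activation of 40% or more, normalized to positive control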;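 also: 100% = tunicamycin at 10 µg/mL and 0% = DMSO alone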
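Dosing – one dose, 10 µM in 0.5% DMSO · System – CHO-CHOP cells, stable luciferase reporter of PERK-eIF2a-CHOP signalling · Input – 500 cells/well · Control set – tunicamycin 10 µg/mL final as positive, DMSO-only wells as negative · Timing – 6 h compound treatment, 37 °C · Measure – % activation vs tunicamycin · Technique – luminescence read with Steady-Glo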
T cruzi inh = inhibitors of intracellular T. cruzi growth, primary screen, luminescence, NIH3T3 host cells; T. cruzi beta-gal in NIH3T3, 90 h; AID 1885, 2009; inhibition, % (concentration not given with the values); 300,000 compounds, 1.4% hits;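 active = mean inhibition across valid replicates above about 55%, limit read from the data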;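 also: signal also drops with host cell toxicity which is not excluded here; 0% = plate median of DMSO wells and 100% = zero luminescence signal; higher percent means less beta-gal luminescence so fewer parasites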
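System: Mouse NIH/3T3 fibroblasts infected with β-gal-expressing T. cruzi Tulahuen C4 | Quantity: NIH/3T3 cells, 5,000 per well | Reagent: 5000 reporter trypomastigotes per well | Dosing: Compound pinned at 50 nL/well, DMSO | Schedule: 3 h host attachment, then at least 90 h co-culture | Detection: GalScreen luminescence, 60 min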
CHOP inhibitor = inhibitors of CHOP promoter induction, primary screen, cell-based, unfolded protein response, luciferase reporter; 220,000 compounds, 3.8% hits; inhibition, % at 10 µM; CHO-K1 CHOP-promoter luciferase, tunicamycin-induced, 15-18 h; AID 2732, 2010;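 active = compounds that reduced the stress-induced luciferase reporter signal by more than about 70% of percent inhibition, limit read from the data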;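 also: 0% = tunicamycin plus vehicle and 100% = wells without tunicamycin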
Numbers without * were called inactive; . = no result given.

SMILES	Dynein transport	XBP1 UPR activ	Lmaj promast	CHOP UPR activ	T cruzi inh	CHOP inhibitor
O=C(NC(=S)NC1CCCC1)c1ccccc1Br	0.38	4	-11	4	-5	83*
CCN(CC(=O)NCc1cccs1)C(=O)/C=C/c1cccc(Cl)c1Cl	.	-4	.	0	0	.
c1cc2c3c(cccc3c1)NC1(CCC3(CC1)Nc1cccc4cccc(c14)N3)N2	-1.4	5	.	11	59*	20
CC1(C)NC(=O)N(CC(O)CN(c2ccccc2)S(=O)(=O)c2ccccc2[N+](=O)[O-])C1=O (configuration not stated)	.	0	.	0	-1	.
Cc1ccc(S(=O)(=O)N2CCCCC2)cc1NC(=O)C1CC(=O)N(Cc2ccccc2)C1 (configuration not stated)	0.58	1	53*	2	7	-10
CCN1C(=O)[C@@H]2Cc3c([nH]c4ccccc34)C(c3ccc(OC)cc3)N2C1=S (some centres not stated)	.	3	.	0	35	.
Cc1ccccc1NC(=O)N1CCCC(c2nc(-c3ccc(C(C)C)cc3)no2)C1 (configuration not stated)	-0.61	-2	85*	-3	42	37
Clc1ccccc1-c1ncc2ccccn12	-1.3	0	-8	3	57*	6
CCCCSCCCNC(=O)Nc1ccc(CC)cc1	-0.01	0	4	2	2	0
COc1ccc2cc3c(N)nn(C(=O)c4ccccc4Cl)c3nc2c1	-0.33	-1	.	-4	29	77*
COc1cccc(CC(=O)OCC(=O)NC(Cc2ccccc2)C(C)=O)c1 (configuration not stated)	.	1	.	-1	-5	.
CCC1CO/C(=C(\C(Cl)=C(Cl)Cl)[N+](=O)[O-])N1 (configuration not stated)	-2.3	-1	-1	1	-32	79*
CCOC(=O)/C(=N/Nc1ccccc1)c1csc(Nc2ccccc2)n1	2.3	6	8	1	62*	20
C[C@@H]1[C@H](O)C[C@@]23COC(=O)C2=CCCC3[C@@]1(C)CCC1COC(=O)C1 (some centres not stated)	.	-1	.	-1	.	.
CCn1c(SCc2nc(-c3ccccc3)no2)nnc1-c1cccs1	2.2	1	28	0	-12	26
Cc1ccc(-n2nnnc2CNC(=O)c2ccc([N+](=O)[O-])o2)cc1C	.	-1	.	1	57*	.
COCCSc1nc2sc3c(c2c(=O)n1-c1ccccc1)CCN(C)C3	-1.8	2	100*	-1	52	11
C(=N\Nc1nc(Nc2ccccc2)nc(N2CCOCC2)n1)/c1c[nH]c2ccccc12	0.44	14	97*	30	72*	43
COc1cc(CNCc2ccccc2)cc(Cl)c1OC	0.52	-2	66*	0	-5	25
O=C(N/N=C1/CCCc2ccccc21)c1cc([N+](=O)[O-])cc([N+](=O)[O-])c1	0.48	2	11	4	52	57
c1ccc(Nc2nc(NCc3ccco3)c3ccccc3n2)cc1	0.51	21	.	18	17	47
CCOC(=O)N1CCN(C(=O)c2ccc(SC)cc2OC)CC1	-0.55	-1	-8	-1	-3	4
CN(C(=O)c1ccc(Br)o1)C1CCCCC1	.	-5	.	3	-22	.
N#Cc1ccccc1NC(=O)COC(=O)c1ccc(F)cc1F	.	-2	.	0	-9	.
COc1ccc(CCNC(=O)C(C)OC(=O)c2nsc(Cl)c2Cl)cc1OC (configuration not stated)	.	2	.	0	-19	.
CCCCN(CCCC)c1nc(OC)nc(-n2nnc(C(C)=O)c2C)n1	-0.6	-2	63*	-1	26	59
Cc1ccc2nc(N(CCCN(C)C)C(=O)c3sc4ccccc4c3Cl)sc2c1	0.13	-1	56*	5	10	80*
